Columns and labels:
[1] = target: hAChE (Homo sapiens, UniProt P22303); test: In vitro AChE inhibition assay; type: biochemical; settings: for IC50: in vitro AChE inhibition IC50 ± SD, Ellman method, n = 3
[2] = target: hBuChE (Homo sapiens, UniProt P06276); test: In vitro BuChE inhibition assay; type: biochemical; settings: for IC50: BuChE IC50 ± SD, modified Ellman method
[3] = target: BACE-1 (Homo sapiens, UniProt P56817); test: β-Secretase inhibition assay; type: biochemical; settings: BACE-1 IC50 ± SD
Chain of BACE-1 (P56817 46-501): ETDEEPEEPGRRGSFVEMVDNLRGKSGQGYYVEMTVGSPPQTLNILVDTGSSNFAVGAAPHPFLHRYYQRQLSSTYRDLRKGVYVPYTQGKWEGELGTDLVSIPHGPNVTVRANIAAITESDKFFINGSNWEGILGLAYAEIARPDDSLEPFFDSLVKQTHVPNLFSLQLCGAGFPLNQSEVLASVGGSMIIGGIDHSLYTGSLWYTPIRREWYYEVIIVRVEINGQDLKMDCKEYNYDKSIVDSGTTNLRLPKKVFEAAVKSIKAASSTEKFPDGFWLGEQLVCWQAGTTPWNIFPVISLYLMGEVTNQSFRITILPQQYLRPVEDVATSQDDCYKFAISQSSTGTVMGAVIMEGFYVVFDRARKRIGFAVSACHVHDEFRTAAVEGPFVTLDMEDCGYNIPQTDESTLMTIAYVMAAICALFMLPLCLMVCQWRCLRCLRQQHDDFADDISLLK

[4] = target: T1, hMAO-B (Homo sapiens, UniProt P27338); test: biochemical; type: biochemical
T1 sequence (P27338 1-520): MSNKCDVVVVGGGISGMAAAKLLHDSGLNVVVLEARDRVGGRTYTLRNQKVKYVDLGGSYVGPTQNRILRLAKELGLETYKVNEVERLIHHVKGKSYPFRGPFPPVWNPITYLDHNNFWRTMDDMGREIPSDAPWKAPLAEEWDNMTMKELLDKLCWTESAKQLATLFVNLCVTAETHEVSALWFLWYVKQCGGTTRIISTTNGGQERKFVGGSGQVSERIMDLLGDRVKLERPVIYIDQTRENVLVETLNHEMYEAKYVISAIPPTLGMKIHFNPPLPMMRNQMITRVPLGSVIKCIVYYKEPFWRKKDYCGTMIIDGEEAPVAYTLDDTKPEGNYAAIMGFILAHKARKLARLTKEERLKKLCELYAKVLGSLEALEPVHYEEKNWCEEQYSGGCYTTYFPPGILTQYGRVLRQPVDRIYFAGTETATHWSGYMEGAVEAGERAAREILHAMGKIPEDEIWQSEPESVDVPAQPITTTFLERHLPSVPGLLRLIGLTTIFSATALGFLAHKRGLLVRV

[5] = target: Aβ1–42 (Homo sapiens, UniProt P05067); test: Self-induced Aβ1–42 aggregation inhibition; type: biochemical; settings: for IC50: Aβ1–42 aggregation inhibition IC50, self-induced aggregation; for inhibition at 10 µM: read-out: Aβ1–42 (% inhibition at 10 μM)
Chain of Aβ1–42 (P05067 672-713): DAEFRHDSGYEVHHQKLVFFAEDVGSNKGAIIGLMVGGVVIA

[6] = In vitro neurotoxicity MTT assay; type: cell-based; settings: human, SH-SY5Y neuroblastoma cells
[7] = Metal chelation assay, UV–vis spectroscopy; type: physicochemical; settings: compound 30 μM, FeSO4 30 μM, ethanol
Outline: (§1)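 Test compound and metal salt (CuSO4, ZnSO4 or FeSO4) mixed in ethanol, both at 30 μM final, and incubated 30 min at room temperature. UV-vis spectra were recorded from 200 to 600 nm for the compound alone, the metal alone and the mixture. Spectra of metal alone and compound alone were subtracted from the mixture spectrum to give the difference spectrum attributed to complex formation.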

[8] = Metal chelation assay, UV–vis spectroscopy; type: physicochemical; settings: compound 30 μM, CuSO4 30 μM, ethanol
Outline: as §1

[9] = Metal chelation assay, UV–vis spectroscopy; type: physicochemical; settings: compound 30 μM, ZnSO4 30 μM, ethanol
Outline: as §1

[10] = In vitro hepatotoxicity MTT assay; settings: human
[11] = tested on: HepG2 cell line; test: In vitro hepatotoxicity MTT assay; settings: ratio of hepatotoxicity IC50 to AChE IC50

Chain of hBuChE (P06276 29-602): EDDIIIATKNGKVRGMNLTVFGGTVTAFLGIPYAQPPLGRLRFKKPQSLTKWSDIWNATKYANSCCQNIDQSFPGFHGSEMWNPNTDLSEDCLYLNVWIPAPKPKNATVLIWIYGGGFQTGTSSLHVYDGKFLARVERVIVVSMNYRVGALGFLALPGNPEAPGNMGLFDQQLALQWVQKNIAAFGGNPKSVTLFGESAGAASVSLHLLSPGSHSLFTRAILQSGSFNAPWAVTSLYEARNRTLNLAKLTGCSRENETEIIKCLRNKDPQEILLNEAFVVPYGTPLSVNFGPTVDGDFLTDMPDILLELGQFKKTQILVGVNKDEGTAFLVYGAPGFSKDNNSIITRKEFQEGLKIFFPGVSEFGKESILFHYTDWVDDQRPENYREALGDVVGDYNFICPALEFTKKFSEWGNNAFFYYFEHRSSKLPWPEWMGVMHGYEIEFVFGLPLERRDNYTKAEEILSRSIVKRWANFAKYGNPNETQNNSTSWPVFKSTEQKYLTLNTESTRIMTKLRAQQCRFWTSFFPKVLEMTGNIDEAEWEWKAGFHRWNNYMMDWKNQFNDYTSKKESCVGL
Chain of hAChE (P22303 32-614): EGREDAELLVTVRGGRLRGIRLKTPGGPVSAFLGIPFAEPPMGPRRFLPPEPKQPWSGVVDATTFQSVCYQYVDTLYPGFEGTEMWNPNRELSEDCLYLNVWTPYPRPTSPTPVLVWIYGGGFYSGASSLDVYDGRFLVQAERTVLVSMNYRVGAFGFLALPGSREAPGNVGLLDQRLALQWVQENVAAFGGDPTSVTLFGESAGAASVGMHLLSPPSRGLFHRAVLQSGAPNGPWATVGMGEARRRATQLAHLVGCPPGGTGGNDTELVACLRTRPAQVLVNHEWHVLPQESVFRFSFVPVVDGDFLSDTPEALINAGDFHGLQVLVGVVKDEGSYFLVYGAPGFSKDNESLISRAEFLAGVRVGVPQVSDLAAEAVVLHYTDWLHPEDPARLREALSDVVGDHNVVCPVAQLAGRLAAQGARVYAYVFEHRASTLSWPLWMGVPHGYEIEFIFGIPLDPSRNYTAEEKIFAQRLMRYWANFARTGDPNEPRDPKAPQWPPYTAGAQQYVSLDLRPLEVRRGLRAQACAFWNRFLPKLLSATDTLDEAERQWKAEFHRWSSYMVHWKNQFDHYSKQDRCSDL

COc1ccc(S(=O)(=O)Oc2ccc3c(c2)Oc2nc4c(c(N)c2C3c2cccc(OC)c2)CCCC4)cc1 (centres unmarked) [4g, 11-Amino-12-(3-methoxyphenyl)-7,9,10,12-tetrahydro-8H-chromeno[2,3-b]quinolin-3-yl-4-methoxybenzenesulfonate]
AChE SI (selectivity index) = IC50 of BuChE/IC50 of AChE [1]: 1.18
IC50 [1]: 300 ± 10 nM
BuChE SI (selectivity index) = IC50 of AChE/IC50 of BuChE [2]: 0.85
IC50 [2]: 350 ± 21 nM
IC50 [3]: 1460 ± 68 nM
IC50 [4]: 12700 ± 430 nM
IC50 [5]: 11700 ± 450 nM
inhibition at 10 µM [5]: 43%
IC50 [6]: 86000 ± 3810 nM
UV–vis spectral change on addition of FeSO4 (metal chelation) [7]: hyperchromic shifts
UV–vis spectral change on addition of CuSO4 (metal chelation) [8]: hyperchromic shifts
UV–vis spectral change on addition of ZnSO4 (metal chelation) [9]: slight hypochromic shift
IC50 at 24 h [10]: 126000 ± 5300 nM
safety index ratio (SI) [11]: 417.88

COc1cccc(C2c3ccc(OS(=O)(=O)c4ccc(C)cc4)cc3Oc3nc4c(c(N)c32)CCCC4)c1 (centres unmarked) [4l, 11-Amino-12-(3-methoxyphenyl)-7,9,10,12-tetrahydro-8H-chromeno[2,3-b]quinolin-3-yl-4-methylbenzenesulfonate]
IC50 [1]: 2620 ± 110 nM

Cc1ccc(S(=O)(=O)Oc2ccc3c(c2)Oc2nc4c(c(N)c2C3c2cccc([N+](=O)[O-])c2)CCCC4)cc1 (centres unmarked) [4m, 11-Amino-12-(3-nitrophenyl)-7,9,10,12-tetrahydro-8H-chromeno[2,3-b]quinolin-3-yl-4-methylbenzenesulfonate]
IC50 [1]: 11100 ± 480 nM

COc1ccccc1C1c2ccc(OS(=O)(=O)c3ccc(C)cc3)cc2Oc2nc3c(c(N)c21)CCCC3 (centres unmarked) [4o, 11-Amino-12-(2-methoxyphenyl)-7,9,10,12-tetrahydro-8H-chromeno[2,3-b]quinolin-3-yl-4-methylbenzenesulfonate]
IC50 [1]: 1030 ± 40 nM

Nc1c2c(nc3c1C(c1cccc(Br)c1)c1ccc(OS(=O)(=O)c4ccccc4)cc1O3)CCCC2 (centres unmarked) [4p, 11-Amino-12-(3-bromophenyl)-7,9,10,12-tetrahydro-8H-chromeno[2,3-b]quinolin-3-yl-benzenesulfonate]
IC50 [1]: 1340 ± 70 nM

COc1cccc(C2c3ccc(OS(=O)(=O)c4ccccc4)cc3Oc3nc4c(c(N)c32)CCCC4)c1 (centres unmarked) [4q, 11-Amino-12-(3-methoxyphenyl)-7,9,10,12-tetrahydro-8H-chromeno[2,3-b]quinolin-3-yl-benzenesulfonate]
IC50 [1]: 2450 ± 120 nM

Nc1c2c(nc3c1C(c1cccc([N+](=O)[O-])c1)c1ccc(OS(=O)(=O)c4ccccc4)cc1O3)CCCC2 (centres unmarked) [4r, 11-Amino-12-(3-nitrophenyl)-7,9,10,12-tetrahydro-8H-chromeno[2,3-b]quinolin-3-yl-benzenesulfonate]
IC50 [1]: 5500 ± 280 nM

Nc1c2c(nc3c1C(c1ccc(Cl)c(Cl)c1)c1ccc(OS(=O)(=O)c4ccccc4)cc1O3)CCCC2 (centres unmarked) [4s, 11-Amino-12-(3,4-dichlorophenyl)-7,9,10,12-tetrahydro-8H-chromeno[2,3-b]quinolin-3-yl-benzenesulfonate]
IC50 [1]: 9690 ± 490 nM

COc1ccccc1C1c2ccc(OS(=O)(=O)c3ccccc3)cc2Oc2nc3c(c(N)c21)CCCC3 (centres unmarked) [4t, 11-Amino-12-(2-methoxyphenyl)-7,9,10,12-tetrahydro-8H-chromeno[2,3-b]quinolin-3-yl-benzenesulfonate]
IC50 [1]: 24000 ± 1210 nM

Nc1c2c(nc3c1C(c1cccc(Br)c1)c1ccc(OCC(=O)c4ccc(Cl)cc4)cc1O3)CCCC2 (centres unmarked) [5a, 2-[11-Amino-12-(3-bromophenyl)-7,9,10,12-tetrahydro-8H-chromeno[2,3-b]quinolin-3-yl]oxy-1-(4-chlorophenyl)ethan-1-one]
IC50 [1]: 990 ± 50 nM

COc1cccc(C2c3ccc(OCC(=O)c4ccc(Cl)cc4)cc3Oc3nc4c(c(N)c32)CCCC4)c1 (centres unmarked) [5b, 2-[11-Amino-12-(3-methoxyphenyl)-7,9,10,12-tetrahydro-8H-chromeno[2,3-b]quinolin-3-yl]oxy-1-(4-chlorophenyl)ethan-1-one]
IC50 [1]: 6010 ± 300 nM

Nc1c2c(nc3c1C(c1ccc(Cl)c(Cl)c1)c1ccc(OCC(=O)c4ccc(Cl)cc4)cc1O3)CCCC2 (centres unmarked) [5d, 2-[11-Amino-12-(3,4-dichlorophenyl)-7,9,10,12-tetrahydro-8H-chromeno[2,3-b]quinolin-3-yl]oxy-1-(4-chlorophenyl)ethan-1-one]
AChE SI (selectivity index) = IC50 of BuChE/IC50 of AChE [1]: 0.59
IC50 [1]: 250 ± 10 nM
BuChE SI (selectivity index) = IC50 of AChE/IC50 of BuChE [2]: 1.69
fold more active than rivastigmine (BuChE inhibition) [2]: 5 fold
IC50 [2]: 140 ± 9 nM
IC50 [3]: 440 ± 21 nM
IC50 [4]: 2420 ± 80 nM
times better than iproniazid (MAO-B inhibition) [4]: ~3 times
times more active than curcumin (Aβ aggregation inhibition) [5]: 8 fold
IC50 [5]: 740 ± 30 nM
inhibition at 10 µM [5]: 76%
IC50 [6]: 71100 ± 2800 nM
UV–vis spectral change on addition of FeSO4 (metal chelation) [7]: noticeable optical shift
UV–vis spectral change on addition of CuSO4 (metal chelation) [8]: slight hyperchromic shift
UV–vis spectral change on addition of ZnSO4 (metal chelation) [9]: slight hyperchromic shift
IC50 at 24 h [10]: 154000 ± 6200 nM
safety index ratio (SI) [11]: 611.51

COc1ccccc1C1c2ccc(OCC(=O)c3ccc(Cl)cc3)cc2Oc2nc3c(c(N)c21)CCCC3 (centres unmarked) [5e, 2-[11-Amino-12-(2-methoxyphenyl)-7,9,10,12-tetrahydro-8H-chromeno[2,3-b]quinolin-3-yl]oxy-1-(4-chlorophenyl)ethan-1-one]
IC50 [1]: 750 ± 40 nM

Nc1c2c(nc3c1C(c1cccc(Br)c1)c1ccc(OCC(=O)c4ccccc4)cc1O3)CCCC2 (centres unmarked) [5f, 2-[11-Amino-12-(3-bromophenyl)-7,9,10,12-tetrahydro-8H-chromeno[2,3-b]quinolin-3-yl]oxy-1-phenylethan-1-one]
IC50 [1]: 1140 ± 54 nM

COc1cccc(C2c3ccc(OCC(=O)c4ccccc4)cc3Oc3nc4c(c(N)c32)CCCC4)c1 (centres unmarked) [5g, 2-[11-Amino-12-(3-methoxyphenyl)-7,9,10,12-tetrahydro-8H-chromeno[2,3-b]quinolin-3-yl]oxy-1-phenylethan-1-one]
IC50 [1]: 31000 ± 1470 nM

Nc1c2c(nc3c1C(c1cccc([N+](=O)[O-])c1)c1ccc(OCC(=O)c4ccccc4)cc1O3)CCCC2 (centres unmarked) [5h, 2-[11-Amino-12-(3-nitrophenyl)-7,9,10,12-tetrahydro-8H-chromeno[2,3-b]quinolin-3-yl]oxy-1-phenylethan-1-one]
IC50 [1]: 10200 ± 480 nM

Nc1c2c(nc3c1C(c1ccc(Cl)c(Cl)c1)c1ccc(OCC(=O)c4ccccc4)cc1O3)CCCC2 (centres unmarked) [5i, 2-[11-Amino-12-(3,4-dichlorophenyl)-7,9,10,12-tetrahydro-8H-chromeno[2,3-b]quinolin-3-yl]oxy-1-phenylethan-1-one]
AChE SI (selectivity index) = IC50 of BuChE/IC50 of AChE [1]: 0.47
IC50 [1]: 560 ± 30 nM
BuChE SI (selectivity index) = IC50 of AChE/IC50 of BuChE [2]: 2.12
fold more active than rivastigmine (BuChE inhibition) [2]: ~4 fold
IC50 [2]: 260 ± 16 nM
IC50 [3]: 2120 ± 98 nM
IC50 [4]: 1620 ± 50 nM
times better than iproniazid (MAO-B inhibition) [4]: ~4 times
IC50 [5]: 1410 ± 50 nM
inhibition at 10 µM [5]: 68%
IC50 [6]: 17200 ± 760 nM
UV–vis spectral change on addition of FeSO4 (metal chelation) [7]: hyperchromic effect
UV–vis spectral change on addition of CuSO4 (metal chelation) [8]: without remarkable shifts
UV–vis spectral change on addition of ZnSO4 (metal chelation) [9]: without remarkable shifts
IC50 at 24 h [10]: 113000 ± 5100 nM
safety index ratio (SI) [11]: 200.53

COc1ccccc1C1c2ccc(OCC(=O)c3ccccc3)cc2Oc2nc3c(c(N)c21)CCCC3 (centres unmarked) [5j, 2-[11-Amino-12-(2-methoxyphenyl)-7,9,10,12-tetrahydro-8H-chromeno[2,3-b]quinolin-3-yl]oxy-1-phenylethan-1-one]
IC50 [1]: 2480 ± 120 nM

COc1cc(/C=C/C(=O)CC(=O)/C=C/c2ccc(O)c(OC)c2)ccc1O [Curcumin, reference compound]
inhibition at 10 µM [5]: 44%

COc1cccc2c1C(=O)c1c(O)c3c(c(O)c1C2=O)C[C@@](O)(C(=O)CO)C[C@@H]3O[C@H]1C[C@H](N)[C@H](O)[C@H](C)O1 [Doxorubicin, reference compound]
IC50 at 24 h [10]: 4500 ± 200 nM

Nc1c2c(nc3ccccc13)CCCC2 [Tacrine, reference compound]
IC50 at 24 h [10]: 17500 ± 1100 nM

— paper PMC10373466 (ACS Omega, 2023)
